Compounds with a hit are over-represented: about 2.1% of the library has one in this group of screens.
PERK inhibitor: human PERK inhibition, primary cell-based screen | hit rate 0.17% among 220,000 | CHO PERK-DD fusion, SEAP luminescence translation reporter | Q9NZJ5 | AID 1416 | inhibition, % at 5.6 µM;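 active means inhibition above the mean inhibition of all tested compounds plus 3 SD, set separately per screening campaign, cut at about 2.9% in these data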;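 further: PERK kinase domain activated by AP20187 dimerizer at 100 nM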
Insulin prom up: MIN6 insulin promoter up-regulation. z-score at 5 µM. hit rate 0.3% among 190,000. MIN6 insulin promoter-GFP reporter, high-content imaging; hits give high values;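 active means z-score above 3 at 5 µM with at least 500 cells counted in the well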
Dynein transport: blocks dynein driven cargo transport along microtubules | 3617.4 mouse cells, GR-EGFP nuclear translocation imaging; test concentration mostly 20 µM; stimulated with dexamethasone, 1 µM; hits give low values | hit rate 0.47% among 220,000 | z-score, hits read low | AID 1381;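 active means plate z-score of nuclear minus cytoplasmic receptor signal below a set negative limit, without overly bright fluorescence or cell loss, cut at about -3.5 in these data, passing the limit was not always enough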;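 further: z-score of nuclear minus cytoplasmic ring GR-EGFP intensity difference per well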
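medium = tetracycline-free induction medium containing charcoal-stripped FBS | probe or stimulus = dexamethasone, 1.0 µM final | timing = 48 h induction, then 1 h compound, then 30 min agonist, 37 °C | detection = automated 10x imaging of fixed Hoechst-stained cells | read-out basis = nuclear versus cytoplasmic GR-EGFP signal, averaged per well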
Autophagy mod: autophagy modulation, high-content screen; MEF GFP-LC3 puncta imaging; test concentration mostly 10 µM; calls only at 10 µM (by protocol); hit rate 0.98% among 190,000; AID 463193;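 active means percentage of spot-positive cells more than 3 SD above its plate mean, without a fluorescence outlier flag or 80% toxicity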
INS promoter inh: TRM-6 insulin promoter activity inhibition. hit rate 0.9% among 130,000. TRM-6 cells (human fetal islet line), insulin promoter-eGFP reporter, imaging; reporter expression induced with tamoxifen. inhibition, % at 2 µM;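 active means inhibition above the mean plus 3 SD, with well images judged a real hit on visual review, cut at about 60% in these data, passing the limit was not always enough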
Large screens that a line does not name were inactive.

COc1ccc2nc(C)c3cc(C)oc3c2c1	INS promoter inh 90
CCCCCCCCCn1c2c(c(=N)c3c1CCC3)CCC2	Insulin prom up inconclusive
Cc1ccc(CNC(=O)c2ccccc2NC(=O)CSc2nnnn2C)cc1	Autophagy mod active (no result: INS promoter inh)
O=C(NCc1ccc2c(c1)OCO2)C1(S(=O)(=O)c2ccccc2)CC1	INS promoter inh 93 (no result: Insulin prom up)
O=c1oc2ccccc2cc1-c1csc(Nc2nc3c(F)cccc3s2)n1	Autophagy mod active
N#CN(Cc1ccccc1)Cc1ccccc1	none (no result: Autophagy mod, INS promoter inh)
CC(C)c1nc(C(=O)N2CCCC(CCC(=O)N(C)CCc3ccccn3)C2)cs1 (stereo not given)	none (no result: Insulin prom up)
CCCn1nnc(NC(=O)c2cccc(OCC(C)C)c2)n1	none
CCCn1nnc(NC(=O)c2cccc(OCC)c2)n1	Autophagy mod active
Cn1c(=S)oc2ccccc21	none (no result: Autophagy mod, INS promoter inh)
CCOc1cccc(C(=O)Nc2cccc(-c3nnc(-c4ccc(C)cc4)o3)c2)c1	Autophagy mod active
O=C(O)c1cccc(-n2cccc2/C=C/[N+](=O)[O-])c1	PERK inhibitor 3.2 (no result: Autophagy mod, INS promoter inh)
Cc1ccc(Cl)cc1N1CCN(C(=O)CN(c2ccccc2)S(=O)(=O)N(C)C)CC1	none (no result: Insulin prom up, INS promoter inh)
COc1ccccc1Nc1nc2nonc2nc1N1CCC(C)CC1	none (no result: INS promoter inh)
O=C1c2ccccc2NC(c2ccc([N+](=O)[O-])cc2)N1O (stereo not given)	none (no result: INS promoter inh)
O=C(Nc1ccccc1C(=O)OCC(=O)c1c[nH]c2ccccc12)c1ccco1	none (no result: INS promoter inh)
C=CCn1c(-c2cccs2)nc2ccccc21	INS promoter inh 80.0
CN1CCN(CC(=O)n2c3c(c4ccccc42)CCCC3)CC1	Autophagy mod active (no result: INS promoter inh)
O=C(OCCN1C(=O)c2cccc3c(N4CCOCC4)ccc(c23)C1=O)c1cc(Cl)cc(Cl)c1	Autophagy mod active
CCOC(=O)CC1C(=O)NCCN1c1nc2c(C)cccn2c(=O)c1/C=C1\SC(=S)N(CC(C)C)C1=O (stereo not given)	Insulin prom up 17 (no result: Autophagy mod, INS promoter inh)
Cc1cc(C2C(C#N)=C(N)Oc3n[nH]c(C)c32)c(C)s1 (stereo not given)	Insulin prom up 3.37
Nc1cccc2nc3ccccc3cc12	Autophagy mod active (no result: INS promoter inh)
O=C(CCCn1c(=O)oc2ccccc21)N1CCc2ccccc2C1	Autophagy mod active (no result: INS promoter inh)
CC(=O)c1cc(C#N)c(SCC(=O)OC(C)C)nc1C	INS promoter inh 92.6
Cc1nc2c(cnn2-c2ccccc2)c(=O)[nH]1	none (no result: INS promoter inh)
C=CCn1c(=O)c(C(=O)Nc2ccccc2S(N)(=O)=O)c(O)c2ccccc21	none (no result: INS promoter inh)
N#C/C(=C\c1cn[nH]c1-c1ccccc1)C(=O)NC1CCCCCC1	none (no result: Insulin prom up)
CCOc1ccc(Cn2c3ccc(OC)cc3c3nc4ccccc4nc32)cc1OC	Autophagy mod active
CCOC(=O)Cn1c(=O)c2c(nc(Br)n2Cc2ccc(Cl)cc2)n(C)c1=O	none (no result: PERK inhibitor, Dynein transport, Autophagy mod, INS promoter inh)
CCCn1nnc(NC(=O)COc2ccc(C3CCCCC3)cc2)n1	INS promoter inh 100
COc1cccc(C2c3c(C)nn(-c4ccc([N+](=O)[O-])cc4)c3N=C3C(=O)Nc4ccccc4N32)c1 (stereo not given)	Autophagy mod active (no result: INS promoter inh)
C=CCSc1nc2ccccc2n1C(=O)/C=C/c1ccc(OC)c(OC)c1	Dynein transport -5.09 (no result: Insulin prom up)
COCCN(Cc1cc2ccc(C)cc2n2nnnc12)Cc1nnnn1C(C)(C)C	none
CCN(CC)C(=O)COc1ccc(CC(=O)O)cc1OC	none (no result: INS promoter inh)
CN(C)c1ccc(/C=N/NC(N)=S)cc1[N+](=O)[O-]	none
O=C(O)c1ccc2c(=O)n3c(nc2c1)/C(=C/c1ccccc1C(F)(F)F)CCCC3	Autophagy mod active (no result: INS promoter inh)
COc1cc(CCC(=O)Nc2ccc(S(=O)(=O)NC3=NCCCCC3)cc2)cc(OC)c1OC	none
CC(C)CCc1noc(CN(CC2CCC2)CC2CCCO2)n1 (stereo not given)	none (no result: Autophagy mod, INS promoter inh)
O=c1[nH]c(SCCOc2cccc3ccccc23)nc2ccccc12	Autophagy mod active
Cc1ccc(CNCC(O)(c2ccccc2)c2ccc(Cl)cc2)cc1 (stereo not given)	Autophagy mod active
CSc1nc2sc3c(c2c2nnnn12)CC(C)(C)OC3	none (no result: Insulin prom up)
CC(C)N1CC=C2C(C#N)=C(N)C(C#N)(C#N)C(c3ccccc3)C2C1 (stereo not given)	Autophagy mod inconclusive (no result: Insulin prom up)
CC(C)(C)c1cc(C(=O)NNC(=O)c2ccc(Cl)cc2)no1	none (no result: Insulin prom up, Autophagy mod, INS promoter inh)
N#C/C(=C\c1cn[nH]c1-c1ccc(Cl)cc1)C(=O)NC1CC1	INS promoter inh 79
O=C(/C=C/c1ccc(O)cc1)c1ccc(O)cc1O	none
Cc1ccc2c(c1)S/C(=C/c1ccc[n+](CCO)c1)N2C	none (no result: Insulin prom up)
O=c1[nH]c2ccc(NC(=S)Nc3ccc(F)cc3)cc2[nH]1	none (no result: Autophagy mod, INS promoter inh)

Bioassay records from PubChem.
